Published values of several laboratories.
Lines come from different studies, so protocols differ.
Observed: metabolic stability

`c1ccc(-c2nc(Nc3ccn4nccc4c3)c3ccccc3n2)nc1` has a microsomal CLint of 325 µL/min/mg (mouse, liver microsomes).
`CC(=O)N(C)C1CCN(c2cc(F)cc(NC(=O)c3cc4c(F)ccc(C)c4[nH]3)c2)C1` (centres unmarked) has a scaled CLint of 239 mL/min/kg (mouse, hepatocytes; 0.5 µM, 1 h).
`CO[C@@H](C[C@H]1C(C)=CC[C@@H]2[C@]3(C)C[C@H](O[C@@H]4O[C@@H](C)[C@H](OC(=O)c5cccc(O)c5)[C@@H](O[C@@H]5O[C@H](CO)[C@@H](O)[C@H](O)[C@H]5NC(C)=O)[C@H]4O)[C@@H](O)C(C)(C)[C@H]3CC[C@]21C)[C@H](N)C(=O)O` has a hepatocyte CLint of 4.69 µL/min/10⁶ cells (mouse, hepatocytes; 1 µM).
For `Cc1cc(Cl)c(Cl)cc1NC(=O)c1cc([N+](=O)[O-])c(N2CCNCC2)cc1Cl`, the scaled CLint was 25 mL/min/kg (CD-1 mouse, liver microsomes; 1 µM, 1 h, pH 7.4).
For `c1ccc(-c2nc(NCc3nccs3)c3ccccc3n2)nc1`, the microsomal CLint was 224 µL/min/mg (mouse, liver microsomes).
The scaled CLint of `CC(=O)Nc1cc(Nc2cc(NC3CC3)n3ncc(C#N)c3n2)ccc1N1CCC[C@H](O)C1` is reported as 511 mL/min/kg (male CD-1 mouse, hepatocytes; 1 µM, serum-free).
The scaled CLint of `O=C(Nc1cncc(-c2nc3ccccc3s2)c1)c1cc([N+](=O)[O-])c(N2CCNCC2)cc1Cl` is reported as 10 mL/min/kg (CD-1 mouse, liver microsomes; 1 µM, 1 h, pH 7.4).
The scaled CLint of `Cc1ccc(F)c2cc(C(=O)N[C@@H]3CCC[C@H](N4CCOCC4)C3)[nH]c12` is reported as 2170 mL/min/kg (mouse, hepatocytes; 0.5 µM, 1 h).
With `O=C(Nc1ccc(Cl)c(Cl)c1)c1ccc(N2CCNCC2)c([N+](=O)[O-])c1` the scaled CLint was 12 mL/min/kg (CD-1 mouse, liver microsomes; 1 µM, 1 h, pH 7.4).
The scaled CLint of `CN[C@@H]1CCCN(c2ccc(Nc3cc(NC4CC4)n4ncc(C#N)c4n3)cc2NC(C)=O)C1` is reported as 162 mL/min/kg (male CD-1 mouse, hepatocytes; 1 µM, serum-free).
The microsomal CLint of `N#Cc1ccccc1-c1nc(N2CCC(c3ccccn3)C2)c2ccccc2n1` (centres unmarked) is reported as 717 µL/min/mg (mouse, liver microsomes).
